ChEMBL document CHEMBL4706495, “A novel class of small molecule inhibitors with radioprotective properties” (Eur J Med Chem, 2020)
The source made the active and inactive calls. The rule behind the calls is not given here.

Tests used:
[1] = system: A2780; test: Cytotoxicity against human A2780 cells assessed as cell viability at 10 uM measured after 48 hrs by WST-1 assay relative to control; format: functional; conditions: read-out: Activity
How it was run: (§1)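 Ten-line human panel (9 cancer, 1 non-cancerous). Cells were seeded at a pre-established optimal density (500–30 × 10³ per well) and settled overnight. Compounds came from 10 mM DMSO stocks and were tested at two concentrations. WST-1 readout followed the manufacturer's protocol at the end of cultivation. Viability is expressed as % of untreated control cells, mean of three independent experiments.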

[2] = Toxicity in C57Bl/6 mouse assessed as average body weight at 100 mg/kg, ip and measured immediately (reference value: 26.3 +/- 2.4 g); format: organism-based; conditions: in vivo
[3] = system: HT-29; test: Cytotoxicity against human HT-29 cells assessed as cell viability at 100 uM measured after 48 hrs by WST-1 assay relative to control; format: functional; conditions: read-out: Activity; how it was run: as §1
[4] = system: MCF7; test: Cytotoxicity against human MCF7 cells assessed as cell viability at 10 uM measured after 48 hrs by WST-1 assay relative to control; format: functional; conditions: read-out: Activity; how it was run: as §1
[5] = system: Mus musculus; test: Radioprotective activity in C57Bl/6 mouse assessed as median survival time at 100 mg/kg, ip administered 5 min prior to gamma-irradation at 8.5 Gy and measured after 30 days (reference value: 12 days); format: functional
[6] = system: HeLa; test: Cytotoxicity against human HeLa cells assessed as cell viability at 10 uM measured after 48 hrs by WST-1 assay relative to control; format: functional; conditions: read-out: Activity; how it was run: as §1
[7] = system: Mus musculus; test: Radioprotective activity in C57Bl/6 mouse assessed as average body weight at 100 mg/kg, ip administered 5 min prior to gamma-irradation at 8.5 Gy and measured immediately (reference value: 25.4 +/- 2.6 g); format: functional
[8] = system: Mus musculus; test: Radioprotective activity in C57Bl/6 mouse assessed as average body weight at 100 mg/kg, ip administered 5 min prior to gamma-irradation at 8.5 Gy and measured after 30 days; format: functional
[9] = Cytotoxicity against human MRC5 cells assessed as cell viability at 10 uM measured after 48 hrs by WST-1 assay relative to control; format: cell-based; conditions: read-out: Activity; how it was run: as §1
[10] = Cytotoxicity against human MRC5 cells assessed as cell viability at 100 uM measured after 48 hrs by WST-1 assay relative to control; format: cell-based; conditions: read-out: Activity; how it was run: as §1
[11] = system: Mus musculus; test: Radioprotective activity in C57Bl/6 mouse assessed as increase in absolute T-lymphocytes at 100 mg/kg, ip pretreated with compound for 5 min followed by gamma irradiation at 8.5 Gy and measured after 12 to 30 days by flow cytometry; format: functional, organism-based
How it was run: (§2)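 C57Bl/6 mice receive 100 mg/kg i.p. 5 min before a single 8.5 Gy ⁶⁰Co γ dose. At 7, 12 and 30 days post-irradiation, 100 µl peripheral blood is stained with anti-CD3ε, CD19 and NK1.1 antibodies for 30 min at 4 °C in the dark. Samples are washed twice and analysed by flow cytometry for T, B and NK cells. Mean ± SEM.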

[12] = Toxicity in C57Bl/6 mouse assessed as change in body weight at 100 mg/kg, ip measured after 30 days (reference value: 103 +/- 12 %); format: organism-based; conditions: in vivo, 720 h, time 30 day
[13] = Toxicity in C57Bl/6 mouse assessed as average body weight at 100 mg/kg, ip measured after 30 days (reference value: 27 +/ 3.2 g); format: organism-based; conditions: in vivo, 720 h, time 30 day
[14] = system: Mus musculus; test: Radioprotective activity in C57Bl/6 mouse assessed as body weight gain at 100 mg/kg, ip administered 5 min prior to gamma-irradation at 8.5 Gy measured after 30 days relative to control; format: functional
[15] = system: A2780; test: Cytotoxicity against human A2780 cells assessed as cell viability at 100 uM measured after 48 hrs by WST-1 assay relative to control; format: functional; conditions: read-out: Activity; how it was run: as §1
[16] = system: Mus musculus; test: Radioprotective activity in C57Bl/6 mouse assessed as increase in absolute NK population at 100 mg/kg, ip pretreated with compound for 5 min followed by gamma irradiation at 8.5 Gy and measured after 12 to 30 days by flow cytometry; format: functional, organism-based; how it was run: as §2
[17] = system: MOLT-4; test: Cytotoxicity against human MOLT-4 cells assessed as cell viability at 100 uM measured after 48 hrs by WST-1 assay relative to control; format: functional; conditions: read-out: Activity; how it was run: as §1
[18] = system: A549; test: Cytotoxicity against human A549 cells assessed as maximum tolerated concentration incubated for 24 hrs by MTT assay; format: functional
How it was run: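 A-549 cells in DMEM with 10% FBS and 1% penicillin-streptomycin, left to attach overnight. Compounds made up in PBS, serially diluted in DMEM, incubated 24 h, then viability read by MTT reduction against untreated controls on each plate. MTC taken as the highest concentration showing no significant difference from non-treated control (t-test).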

[19] = system: Jurkat; test: Cytotoxicity against human Jurkat cells assessed as cell viability at 10 uM measured after 48 hrs by WST-1 assay relative to control; format: functional; conditions: read-out: Activity; how it was run: as §1
[20] = system: MOLT-4; test: Radioprotective activity against gamma irradiation-induced apoptosis in human MOLT-4 cells assessed as viable cells at 100 uM pretreated with compound for 1 hr followed by gamma irradiation and measured after 24 hrs by annexinV/propidium iodide staining based flow cytometry (reference value: 40 %); format: functional; conditions: MOLT-4, light or radiation study, time 25 hrs, read-out: Activity
[21] = system: A549; test: Cytotoxicity against human A549 cells assessed as reduction in cell viability incubated for 24 hrs by MTT assay; format: functional, cell-based; conditions: A549, 24 h
How it was run: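 A-549 cells in DMEM with 10% FBS and 1% penicillin-streptomycin were attached overnight. Compounds were prepared in PBS and serially diluted in DMEM, then incubated 24 h. Viability was read by colorimetric MTT reduction against an untreated control on each plate (100%). IC50 came from four-parameter nonlinear regression of the log concentration-response curve, mean ± SEM. MTC is the highest concentration not differing from control (t-test).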

[22] = Toxicity in C57Bl/6 mouse assessed as adverse effects at 100 mg/kg, ip measured after 30 days; format: organism-based; conditions: in vivo, 720 h, time 30 day
How it was run: (§3)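 Safety in C57Bl/6 mice (27 ± 3 g) given a single 100 mg/kg i.p. injection without irradiation. Deaths, adverse effects and body weight followed over 30 days against an untreated control group. Weight reported as change from day 0.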

[23] = system: MOLT-4; test: Cytotoxicity against human MOLT-4 cells assessed as cell viability at 10 uM measured after 48 hrs by WST-1 assay relative to control; format: functional; conditions: read-out: Activity; how it was run: as §1
[24] = system: SAOS-2; test: Cytotoxicity against human SAOS-2 cells assessed as cell viability at 10 uM measured after 48 hrs by WST-1 assay relative to control; format: functional; conditions: read-out: Activity; how it was run: as §1
[25] = system: Mus musculus; test: Radioprotective activity in C57Bl/6 mouse assessed as increase in absolute B-lymphocytes at 100 mg/kg, ip pretreated with compound for 5 min followed by gamma irradiation at 8.5 Gy and measured after 12 to 30 days by flow cytometry; format: functional, organism-based; how it was run: as §2
[26] = system: Jurkat; test: Cytotoxicity against human Jurkat cells assessed as cell viability at 100 uM measured after 48 hrs by WST-1 assay relative to control; format: functional; conditions: read-out: Activity; how it was run: as §1
[27] = system: PANC-1; test: Cytotoxicity against human PANC-1 cells assessed as cell viability at 10 uM measured after 48 hrs by WST-1 assay relative to control; format: functional; conditions: read-out: Activity; how it was run: as §1
[28] = system: A549; test: Cytotoxicity against human A549 cells assessed as cell viability at 10 uM measured after 48 hrs by WST-1 assay relative to control; format: functional; conditions: read-out: Activity; how it was run: as §1
[29] = system: PANC-1; test: Cytotoxicity against human PANC-1 cells assessed as cell viability at 100 uM measured after 48 hrs by WST-1 assay relative to control; format: functional; conditions: read-out: Activity; how it was run: as §1
[30] = system: HeLa; test: Cytotoxicity against human HeLa cells assessed as cell viability at 100 uM measured after 48 hrs by WST-1 assay relative to control; format: functional; conditions: read-out: Activity; how it was run: as §1
[31] = system: A549; test: Cytotoxicity against human A549 cells assessed as cell viability at 100 uM measured after 48 hrs by WST-1 assay relative to control; format: functional; conditions: read-out: Activity; how it was run: as §1
[32] = system: SAOS-2; test: Cytotoxicity against human SAOS-2 cells assessed as cell viability at 100 uM measured after 48 hrs by WST-1 assay relative to control; format: functional; conditions: read-out: Activity; how it was run: as §1
[33] = system: MCF7; test: Cytotoxicity against human MCF7 cells assessed as cell viability at 100 uM measured after 48 hrs by WST-1 assay relative to control; format: functional; conditions: read-out: Activity; how it was run: as §1
[34] = Toxicity in C57Bl/6 mouse assessed as mouth death at 100 mg/kg, ip measured after 30 days; format: organism-based; conditions: in vivo, 720 h, time 30 day; how it was run: as §3
[35] = system: HT-29; test: Cytotoxicity against human HT-29 cells assessed as cell viability at 10 uM measured after 48 hrs by WST-1 assay relative to control; format: functional; conditions: read-out: Activity; how it was run: as §1

SMILES	viability at 10 µM [1] [%]	viability at 100 µM [3] [%]	viability at 10 µM [4] [%]	viability at 10 µM [6] [%]	viability at 48 h, 10 µM [9] [%]	viability at 48 h, 100 µM [10] [%]	viability at 100 µM [15] [%]	viability at 100 µM [17] [%]	MTD [18] [mM]	viability at 10 µM [19] [%]	viability at 100 µM [20] [%]	IC50 [21] [µM]	viability at 10 µM [23] [%]	viability at 10 µM [24] [%]	viability at 100 µM [26] [%]	viability at 10 µM [27] [%]	viability at 10 µM [28] [%]	viability at 100 µM [29] [%]	viability at 100 µM [30] [%]	viability at 100 µM [31] [%]	further results
COc1cc([N+](=O)[O-])ccc1OCC(O)CN1CCN(CCO)CC1 (stereo unspecified)	99	111	103	101	97	97	95	99	0.78	101	59	4450	92	103	92	92	93	105	108	105	Activity [2]: 27.8 g; MST [5]: 11 days; Activity [7]: 26.1 g; Activity [8]: 26.5 g; Activity [11]: Active; Activity [12]: 103%; Activity [13]: 28.5 g; Activity [14]: 101%; Activity [16]: Active; Activity [22]: Non-Toxic; Activity [25]: Active; viability at 100 µM [32]: 94%; viability at 100 µM [33]: 98%; Activity [34]: Non-Toxic; viability at 10 µM [35]: 99%
Cc1ccc(OCC(O)CN2CCN(CCO)CC2)cc1 (stereo unspecified)	97	107	107	100	112	100	94	103	0.29	101	58	2430	103	102	97	102	106	99	101	110	viability at 100 µM [32]: 83%; viability at 100 µM [33]: 100%; viability at 10 µM [35]: 98%
OCCN1CCN(CC(O)COc2ccc3ccccc3c2)CC1 (stereo unspecified)	99	103	93	109	103	98	91	100	0.02	97	65	310	109	98	96	101	102	95	116	102	viability at 100 µM [32]: 91%; viability at 100 µM [33]: 93%; viability at 10 µM [35]: 92%
